Calb FLC: C. albicans growth modulation with fluconazole. C. albicans CaCi-2 (fluconazole-resistant clinical isolate) + fluconazole, Alamar Blue growth, 48 h. 0.57% of 300,000 active. growth inhibition, % (test concentration not listed). AID 1979;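 active = growth inhibition above about 58% in most replicates, limit read from the data, passing the limit was not always enough; inconclusive = exactly half the replicates above a set limit; inactive = most replicates below a set limit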;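 also: all wells also contain fluconazole at 8 µg/ml as a sub-toxic cotreatment; 0% = median of DMSO wells and 100% = median of geldanamycin control wells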
T cruzi inh: T. cruzi replication inhibition; T. cruzi beta-gal in NIH3T3, luminescence, 90 h; inhibition, % (no concentration beside the values); 1.4% of 300,000 active; AID 1885;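 active = mean inhibition across valid replicates above about 55%, limit read from the data; inconclusive = mean below that limit but half or more replicates reach it; inactive = mean below it, under half of replicates reach it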;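 also: signal also drops with host cell toxicity which is not excluded here; 0% = plate median of DMSO wells and 100% = zero luminescence signal; higher percent means less beta-gal luminescence so fewer parasites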
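Material: NIH/3T3 host cells with β-galactosidase reporter T. cruzi; Input: 5,000 host fibroblasts per well; Medium: DMEM, 2% fetal bovine serum; Compound: 50 nL DMSO compound solution per well; Schedule: 3 h host attachment, then at least 90 h co-culture; Detection: luminescent β-galactosidase signal after 60 min lysis.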
Beta cell apopt: beta cell apoptosis inhibition; INS-1E cytokine-induced death, ATP luminescence, 48 h; percent of positive-control rescue, neutral wells zero; protection from apoptosis, % (test concentration not listed); 0.8% of 300,000 active; AID 435005;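 active = Every replicate reaches about 75%, or at least half do and their mean reaches it too, limit read from the data; inconclusive = At least half of replicates reach the limit but their mean does not; inactive = Under half of replicates reach the limit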;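 also: 0% = cytokine-treated negative control wells and 100% = positive control rescue; higher means more ATP so stronger rescue from cytokine killing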
SKKanGAS inh: blocks kanamycin growth of S. pyogenes SKKanGAS strain; 1.3% of 300,000 active; BacTiter-Glo, 6 h; inhibition, % at 7.5 µM;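 active = mean replicate score, as percent of positive control median, at least 50; inconclusive = mean below 50 but one replicate at or above 50; inactive = mean and every replicate below 50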;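 also: strain carries kanamycin resistance gene driven by streptokinase promoter and grows in 40 µg/ml kanamycin; loss of luminescence reflects streptokinase promoter inhibition or plain growth inhibition; 0% = median of DMSO wells and 100% = positive control at its reference dose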
Mdm2 MdmX PPI: disrupts the human Mdm2-MdmX interaction | SaOS-2 split-luciferase Mdm2/MdmX complementation, luminescence | O15151+Q00987 | 3% of 330,000 active | AID 485346 | inhibition, % at 8 µM;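 active = inhibition of at least 50% at 8 µM in the primary screen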
CSC inhib: blocks cancer stem cells; inhibition, % at 7.5 µM; 1.1% of 300,000 active; cancer stem cell-like cells viability, luminescence; in the data active = inhibition above about 75%; inconclusive = no clear call, values can overlap the other calls; tested in HMLE shEcad cells
Mdm2 MdmX conf: confirmation of human Mdm2/MdmX interaction inhibitors; Mdm2-MdmX binding, luminescent assay; AID 489028; inhibition, % at 8 µM; shares compounds with Mdm2 MdmX PPI; 55% of 10,000 active; in the data active = inhibition above about 40%
Full FLuc ctr: counter-screen for Mdm2/MdmX inhibitors: full-length luciferase | 77% of 6,200 active | shares compounds with Mdm2 MdmX PPI | SaOS-2 full-length luciferase counterscreen, luminescence | inhibition, % at 8 µM;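 active = mean inhibition at 8 µM reaching about 37%, which flags the compound as non-specific, limit read from the data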;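 also: p53-null SaOS-2 cells with luciferase driven by a doxycycline-inducible promoter; compound on cells about two nights before reading with doxycycline added after day one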
* hit, by the source's call; ? = inconclusive; . = not tested or not shown. Most compounds without a hit are left out; they make up all but 5.7% or so of the library.

SMILES	Calb FLC	T cruzi inh	Beta cell apopt	SKKanGAS inh	Mdm2 MdmX PPI	CSC inhib	Mdm2 MdmX conf	others
Cc1ccc2c(C)nc(Nc3nc(CSc4nc5ccccc5[nH]4)cc(=O)[nH]3)nc2c1	?	28	90*	4	59*	61	58*	Full FLuc ctr=32
O=c1[nH]c(N/N=C/c2cc3c(cc2[N+](=O)[O-])OCO3)nc2ccccc12	5	0	-5	8	64*	-19	6
O=C(CSc1nnc(-c2ccncc2)n1Cc1ccco1)Nc1cccc(O)c1	12	-14	-4	1	17	-6	.
O=[N+]([O-])c1ccc(Sc2nc3ccccc3o2)c([N+](=O)[O-])c1	93*	55*	48	9	99*	106*	76*	Full FLuc ctr=3
C=C[C@@H]1c2cccc(C)c2N(S(=O)(=O)c2ccc(C)cc2)[C@H](c2ccc(OC(C)=O)cc2)C1(C#N)C#N	.	.	2	.	51*	107*	-4
Cc1c(Cl)cccc1NC(=S)N1CCCN(Cc2ccc(F)cc2)C1	-2	25	-7	3	12	3	.
O=S(=O)(/N=C(/Nc1ccccn1)c1ccccc1)c1ccccc1	-16	10	-8	-3	-13	-11	.
O=C(Nc1ccccc1)/C(=C/c1ccc([N+](=O)[O-])cc1)NC(=O)c1ccco1	-10	-1	.	2	67*	7	6
CCOc1ccc(S(=O)(=O)Nc2cccc(C(=O)NCC(c3ccco3)N3CCCC3)c2)cc1 (stereo not drawn)	.	.	-2	.	-3	3	.
O=c1c2cc3ccccc3n2cnn1Cc1ccccc1F	29	0	-5	4	54*	-11	41*	Full FLuc ctr=84*
COc1cc(Nc2nc3ccccc3nc2NS(=O)(=O)c2ccc([N+](=O)[O-])cc2)cc(OC)c1OC	.	37	20	24	68*	11	36	Full FLuc ctr=55*
COc1ccc2c(c1)O[C@H](c1ccc3c(c1)OCO3)[C@@H](OC(=O)N[C@H]1CCCc3ccccc31)C2=O	.	.	4	.	3	26	.
Cc1ccc(NS(=O)(=O)c2ccc(Cl)nc2)c(C)c1	.	.	.	.	12	.	.
CC(C)(C)NC(=O)C(c1ccc(-c2ccccc2)cc1)N(C[C@H]1CC[C@@H]([C@@H]2CC[C@H](CO)O2)O1)C(=O)c1cccc(Cl)c1 (stereo partly drawn)	.	.	.	.	50*	.	11
COc1ccc(C2C(C#N)=C(N)Oc3cc(O)ccc32)cc1C (stereo not drawn)	17	4	2	.	15	6	.
Cc1ccc(NC(=O)NCc2ccccn2)cc1	-3	-10	-6	-7	-22	-14	.
O=C(NCc1ccccc1)c1onc(CSc2ccc(Cl)cc2)c1C(=O)NCC1CC1	4	4	-1	26	28	13	.
O=C(Nc1ccc(-c2nc3ccc(NC(=O)c4cccs4)cc3[nH]2)cc1)c1cccs1	-3	-2	24	0	95*	102*	47*	Full FLuc ctr=34
CCOC(=O)C1=C(C)NC(C)=C(C(=O)OCC)C1C(=O)OCC(=O)NCCc1ccccc1	.	.	0	.	-20	-2	.
COc1cc(N/N=C(\C)c2ccc(O)c(C)c2)nc(-c2ccccc2)n1	13	46	23	34	87*	110*	66*	Full FLuc ctr=112*
Cc1nc2scc(-c3ccccc3)c2c(=O)o1	6	-21	-2	-2	4	-12	.
O=C(c1ccc(-c2ccccc2)cc1)N1CCN(C(=O)c2ccco2)CC1	-2	7	-4	-1	21	-2	.
CCOC(=O)Cn1c(COc2ccccc2OC)[n+](C)c2ccccc21	1	5	1	-3	32	-15	.
CCCc1sc(N/N=C/c2ccccn2)nc1-c1ccc(F)cc1	18	55*	91*	96*	69*	93*	36	Full FLuc ctr=45*
COc1cc(CNCCCN2CCOCC2)cc(Br)c1OCc1ccc(Cl)cc1	1	59*	19	-6	69*	-9	45*	Full FLuc ctr=59*
SMILES	Calb FLC	T cruzi inh	Beta cell apopt	SKKanGAS inh	Mdm2 MdmX PPI	CSC inhib	Mdm2 MdmX conf	others
COc1cc2[nH]c(=O)n(CCCCCC(=O)N3CC=C(c4ccccc4)CC3)c(=O)c2cc1OC	3	22	-6	15	59*	17	30
O=C1C(Cl)=C(NC(=O)c2ccccc2)C(=O)C(Cl)=C1NC(=O)c1ccccc1	15	68*	.	11	87*	.	42*	Full FLuc ctr=14
O=C(NC(Nc1cc(C(F)(F)F)ccc1Cl)C(=O)c1ccccc1)c1ccccc1 (stereo not drawn)	-7	58*	13	5	52*	13	8
CCCN(Cc1nnc(-c2cccs2)o1)C(=O)CN1C(=O)NC2(CCCCC2C)C1=O (stereo not drawn)	.	.	-10	.	10	.	.
Cc1cccc(NC(=O)CN2C(=O)S/C(=C\c3ccc(-c4cccc(C(=O)O)c4C)o3)C2=O)c1	-7	4	3	?	9	-8	.
CC1=NN(c2ccccc2)C(=O)/C1=C\C=C\c1ccccc1	3	-4	39	3	66*	102*	45*	Full FLuc ctr=29
O=c1[nH]cnc2scc(C3COc4ccccc4O3)c12 (stereo not drawn)	7	-4	-3	9	0	-10	.
CCC(C)(C)n1nnnc1C(c1ccc(F)cc1)N1CCN(C(=O)c2ccco2)CC1 (stereo not drawn)	-4	9	0	0	15	-5	.
CC(=O)Nc1cccc(C(=O)OC(C)C(=O)NC(=O)NC2CCCCC2)c1 (stereo not drawn)	.	3	-1	-14	24	-10	.
O=C(C[C@H]1C[C@H](C(=O)N2CCCCC2)[C@@]2(CCc3ccccc3)c3[nH]c4ccc(Cl)cc4c3CCN2C1=O)NCc1cccc(C(F)(F)F)c1	.	.	.	.	66*	.	61*	Full FLuc ctr=34
Cc1cc(OCC(=O)Nc2ccc(S(=O)(=O)N3CCN(C)CC3)cc2)ccc1Br	4	9	-5	2	-4	32	.
COc1cc(C2C(C#N)=C(N)Oc3cc4c(cc32)OCO4)cc(OC)c1OC (stereo not drawn)	3	25	64	1	81*	38	68*	Full FLuc ctr=126*
COc1ccc(NC(=O)Nc2cccc3c2O[C@H](CN(C)C(=O)Nc2ccc(OC)cc2)[C@@H](C)CN([C@H](C)CO)C3=O)cc1	.	.	3	.	6	-14	.
Cc1cc(C)cc(N(CC(=O)NC2CCCC2)C(=O)CNC(=O)c2cccs2)c1	10	8	-2	2	-14	.	.
Cc1cc(C)c(C(=O)/C=C/C=C/c2ccccc2)c(=O)[nH]1	6	8	-1	28	28	1	.
CN(C[C@H](Cc1ccccc1)N(C[C@@H](CC1CCCCC1)N(CCc1ccccc1)N=O)N=O)N=O	-18	-11	2	5	3	14	.
Cc1c(C(=O)NCCC2=CCCCC2)oc2ccc(S(=O)(=O)N3CCOCC3)cc12	.	.	14	.	54*	16	34
